Screening results from PubChem.
STAT3 act-1 = increases IL-6 driven STAT3 reporter signal. 190,000 tested, 0.91% active. AID 871. U3A cells, IL-6 STAT3-luciferase reporter, luminescence; 100% = signal with IL-6 EC80 alone. activation (% of control), % at 5.6 µM;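 active = activation above the screen-wide mean of compound activation plus 3 SD, cut at about 130% in these data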
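Test system: Human STAT1-deficient U3A cells with stable STAT3-luciferase reporter | Also added: Interleukin-6, 33 ng/mL | Timing: Compound pre-incubation 1 h before IL-6, then 6 h stimulation at 37 °C | Technique: Luciferase reporter luminescence | Read-out: Percent of IL-6-only median luminescence | Benchmarks: IL-6-only wells as 100% reference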
STAT3 inh = inhibitors of IL-6 induced STAT3 signaling. U3A cells, IL-6 STAT3-luciferase reporter, luminescence; host cell line lacks STAT1. inhibition, % at 5.5 µM. 190,000 tested, 0.89% active;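 active = inhibition above the mean inhibition across all screened compounds plus 3 SD, cut at about 44% in these data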
STAT1 inh = inhibitors of IFN-gamma induced STAT1 signaling; AID 920; 200,000 tested, 0.35% active; NIH 3T3 STAT1-luciferase reporter, luminescence; inhibition, % at 5.5 µM;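 active = inhibition above a set limit, the mean inhibition across all tested compounds plus 3 SD, cut at about 34% in these data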
b-catenin transl = beta-catenin nuclear translocation modulation | HeLa beta-catenin nuclear translocation, immunofluorescence imaging | nuclear translocation activity, % at 5 µM | 190,000 tested, 0.3% active;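 active = nuclear translocation activity above 50% at 5 µM, with a well cell count of 50 or more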;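 also: per-cell ratio of nuclear to cytoplasmic median beta-catenin stain intensity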
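Assay system: human HeLa cells, native beta-catenin; doses: 5 µM primary, 0.02–20 µM confirmation; incubation: compound treatment 24 h, 37°C, 5% CO2; technique: fluorescence imaging of beta-catenin antibody stain plus DAPI; measure: % activation, nuclear-to-cytoplasmic median beta-catenin signal ratio per cell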
MT stabilizer = microtubule stabilizers in HeLa cells | HeLa tubulin immunostaining HCS, 24 h; share of cells brighter than vehicle mean+2SD | % tubulin-high responders, % at 10 µM | 200,000 tested, 0.83% active | AID 2205;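 active = plate Z-score above 3 for both tubulin-high and condensed-nucleus cell shares, with cell loss under 80%, at 10 µM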;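 also: anti alpha tubulin signal scored within the nucleus-defined area of each cell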
STAT3 act-2 = confirmation of STAT3 signaling activators; shares compounds with STAT3 act-1; 1,200 tested, 64% active; U3A STAT3-luciferase reporter, IL-6 potentiation, luminescence; U3A cells lack STAT1; 100 means same as IL-6 alone; potentiation (% of control), % at 5.7 µM;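 active = percent activation of the STAT3 luciferase reporter above a set limit taken from the earlier primary screen, cut at about 130% in these data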
NFkB act STAT3ct = activates NF-kappaB, counter-screen to STAT3 activators; 1,200 tested, 11% active; activation (% of control), % at 5.7 µM; AID 1309; shares compounds with STAT3 act-1; human cells, NF-kappaB reporter activation; in the data active = activation above about 120%;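 also: reporter induced by TNF-alpha stimulation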
STAT1 act STAT3c = STAT1 activation in STAT3 activator counter-screen; shares compounds with STAT3 act-1; NIH 3T3 STAT1-luciferase reporter, IFN-gamma, luminescence; activation (% of control), % at 5.7 µM; 1,200 tested, 13% active; AID 1318;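 active = activation above the solvent-only control well mean plus 3 SD, set per screening run, cut at about 120% in these data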
Large screens that a line does not name were inactive (follow-up assays come after a bar, where shown). Sampled rows, rich in hits. Any-hit rate of the full collection: about 2.4%.

CCOC(=O)C1CCN(c2nc(-c3ccc(Br)cc3)nc3ccccc23)CC1	STAT3 act-1 142 | STAT3 act-2 137 | NFkB act STAT3ct inactive | STAT1 act STAT3c inactive
Cc1ccc(OCC(=O)Nc2ccc(N3CCN(C(=O)c4ccco4)CC3)cc2)cc1C	none
CCOC(=O)c1[nH]c2ccccc2c1NC(=S)Nc1ccccc1	STAT3 act-1 157 | STAT3 act-2 163 | NFkB act STAT3ct inactive | STAT1 act STAT3c inactive
Cn1nnnc1SCc1nc2ccccc2s1	STAT3 act-1 139 | STAT3 act-2 139 | NFkB act STAT3ct inactive | STAT1 act STAT3c 124
O=C(CSc1nc2ccccc2[nH]1)N=Nc1c(O)[nH]c2ccccc12	STAT3 act-1 145 | STAT3 act-2 142 | NFkB act STAT3ct inactive | STAT1 act STAT3c inactive
CCOC(=O)C1=NN(c2ccccc2)C(c2ccccc2)CC1=O (stereo unspecified)	STAT3 act-1 138 | STAT3 act-2 inactive | NFkB act STAT3ct inactive | STAT1 act STAT3c inactive
Cc1cc2cc3c(cc2nc1SCC(=O)Nc1nc(C)c(C)s1)OCO3	STAT3 act-1 169 | STAT3 act-2 133 | NFkB act STAT3ct inactive | STAT1 act STAT3c inactive
Cc1ccc(S(=O)(=O)N(C)CCCC(=O)Nc2ccc(F)cc2)cc1	none
COc1ccccc1NC(=O)N(Cc1cccs1)Cc1cc2cc3c(cc2[nH]c1=O)OCO3	none
Cn1ncc(Br)c1C(=O)Nc1c(F)c(F)cc(F)c1F	STAT3 act-1 139 | STAT3 act-2 137 | NFkB act STAT3ct inactive | STAT1 act STAT3c 148
CCn1cc(CN2CCc3c([nH]c4ccccc34)C2c2cccc(O)c2)c(C)n1 (stereo unspecified)	STAT3 act-1 142 | STAT3 act-2 140 | NFkB act STAT3ct inactive | STAT1 act STAT3c inactive
CCCCc1n[nH]c(=S)n1Cc1ccc(C)cc1	none
CC1Oc2ccccc2OC1C(=O)Nc1ccccn1 (stereo unspecified)	STAT3 act-1 156 | STAT3 act-2 144 | NFkB act STAT3ct inactive | STAT1 act STAT3c inactive
CCOC(=O)c1c(C)[nH]c(C(=O)OCC(=O)Nc2cc(Cl)ccc2OC)c1C	STAT3 act-1 148 | STAT3 act-2 inactive | NFkB act STAT3ct inactive | STAT1 act STAT3c inactive
COc1ccc(S(=O)(=O)N2CCN(c3ccc4nnc(-c5ccccc5)n4n3)CC2)cc1	STAT3 act-1 143 | STAT3 act-2 inactive | NFkB act STAT3ct inactive | STAT1 act STAT3c inactive
Cc1cc(C)c(S(=O)(=O)/N=C2/C=C(SCC(=O)O)C(=O)c3ccccc32)cc1C	STAT3 act-1 139 | STAT3 act-2 135 | NFkB act STAT3ct inactive | STAT1 act STAT3c inactive
C=CCn1c(COc2ccc(CC)cc2)nnc1SC/C(O)=C(\C#N)c1nc2ccccc2[nH]1	STAT3 act-1 160 (no result: b-catenin transl) | STAT3 act-2 150 | NFkB act STAT3ct inactive | STAT1 act STAT3c inactive
Cn1cnnc1SCC(=O)NCCc1ccc(Cl)cc1Cl	none
COc1ccc(OC)c2[nH]c(=O)c(CCNC(=O)c3cccs3)cc12	none
O=S(Cc1ccc(Br)cc1)Cc1nnc(SCc2ccc(Br)cc2)n1-c1ccccc1 (stereo unspecified)	none
O=C/C(=C\Nc1ccc(Cl)cn1)c1nc2ccccc2o1	STAT3 act-1 137 | STAT3 act-2 inactive | NFkB act STAT3ct inactive | STAT1 act STAT3c inactive
CC(C)(C)OC(=O)N/N=C/c1c[nH]c2ccccc12	STAT3 act-1 139 (no result: b-catenin transl) | STAT3 act-2 inactive | NFkB act STAT3ct inactive | STAT1 act STAT3c inactive
COc1ccccc1-c1nc(N)n[nH]1	STAT3 act-1 146 | STAT3 act-2 inactive | NFkB act STAT3ct inactive | STAT1 act STAT3c inactive
O=C(Nc1ccccc1OC(=O)c1ccc(Cl)cc1)c1ccc(Cl)cc1	STAT3 act-1 136 | STAT3 act-2 141 | NFkB act STAT3ct inactive | STAT1 act STAT3c inactive
Cc1ccc(N2CCN(C(=O)c3ccccc3NC(=O)/C=C\C(=O)O)CC2)cc1	none
CN(C)C(=O)c1ccc(N/C=C(\C=O)c2nc3ccccc3o2)cc1	STAT3 act-1 141 | STAT3 act-2 138 | NFkB act STAT3ct inactive | STAT1 act STAT3c inactive
O=C/C(=C\Nc1ccc(S(=O)(=O)CCO)cc1)c1nc2cc(Cl)ccc2o1	none
O=C(CC1Nc2c3ccccc3nc(=S)n2C1=O)NC1CCCCC1 (stereo unspecified)	none
COC(=O)c1[nH]c(C)c(/C(O)=C2\C(=O)C(=O)N(CCN3CCOCC3)C2c2cccnc2)c1C (stereo unspecified)	STAT3 act-1 138 (no result: b-catenin transl) | STAT3 act-2 inactive | NFkB act STAT3ct inactive | STAT1 act STAT3c inactive
O=C/C(=C\Nc1ccc(Cl)cn1)c1nc2cc(Cl)ccc2o1	STAT3 act-1 145 | STAT3 act-2 inactive | NFkB act STAT3ct inactive | STAT1 act STAT3c inactive
Nc1cc2c(cc1O)CCCC2	STAT3 act-1 137 | STAT3 act-2 183 | NFkB act STAT3ct inactive | STAT1 act STAT3c 147
Nc1nnc(Cc2c[nH]c3ccccc23)s1	STAT3 act-1 143 | STAT3 act-2 154 | NFkB act STAT3ct inactive | STAT1 act STAT3c inactive
CCN(C(=S)Nc1cccnc1)c1cccc2ccccc12	STAT3 act-1 137 | STAT3 act-2 inactive | NFkB act STAT3ct inactive | STAT1 act STAT3c inactive
O=C(NCCN1C(=O)S/C(=C\c2cccs2)C1=O)[C@H](Cc1ccccc1)N1C(=O)c2ccccc2C1=O	none (no result: b-catenin transl)
COc1cccc(-c2cc(=O)c3cc(NC(=O)c4ccccc4)ccc3[nH]2)c1	none (no result: b-catenin transl)
CN(C)C(=O)CSc1cnc2ccccc2n1	none
CCCNC(=O)C/C(C)=N/NC(=O)COc1ccc(C)cc1Br	none
O=c1cc(-c2ccccc2)[nH]c2ccc(F)cc12	none (no result: b-catenin transl)
C/[N+]([O-])=C/c1c(OCc2ccc(Cl)cc2Cl)ccc2ccccc12	STAT3 act-1 138 | STAT3 act-2 inactive | NFkB act STAT3ct inactive | STAT1 act STAT3c inactive
CC(=O)c1cc2c(cc1NS(=O)(=O)c1ccc3c(c1)OCCO3)OCO2	none
Cc1ccc(-n2c(N)c(-c3nc4ccccc4n3C)sc2=S)cc1	STAT3 act-1 183 | STAT3 act-2 176 | NFkB act STAT3ct inactive | STAT1 act STAT3c inactive
CN(C)c1ccc2c(c1)OC(N)=C(C#N)C2c1cccc(F)c1 (stereo unspecified)	STAT3 act-1 146, b-catenin transl 99 | STAT3 act-2 inactive | NFkB act STAT3ct 153 | STAT1 act STAT3c inactive
O=C(Nc1cc(S(=O)(=O)N2CCOCC2)ccc1N1CCOCC1)C1CCCO1 (stereo unspecified)	none
COC(=O)c1c(-c2ccc(C)cc2)csc1NC(=O)Cc1ccc(OC)c(OC)c1	none (no result: b-catenin transl)
CSc1ncc(CN2CCc3c([nH]c4ccccc34)C2c2cccc(O)c2)cn1 (stereo unspecified)	STAT3 act-1 154 | STAT3 act-2 147 | NFkB act STAT3ct inactive | STAT1 act STAT3c inactive
Cc1occc1C(=O)NC(C)c1ccc2c(c1)OCO2 (stereo unspecified)	none
